This note sets out measurements from ChEMBL document CHEMBL1141909, “3-Arylidene-1-(4-nitrophenylmethylene)-3,4-dihydro-1H-naphthalen-2-ones and related compounds displaying selective toxicity and reversal of multidrug resistance in neoplastic cells” (2005).

Molecules are shown by their SMILES.

Assay [1] in a line: Selectivity index of compound towards human malignant cell lines. It is filed as functional.
Assay [2] in a line: Effect of compound on multidrug resistance in colon320 neoplasm cells at 4 ug/ml concentration; expressed as fluorescence activity ratio (treated/untreated cells). It is filed as functional, Homo sapiens.
Assay [3] in a line: Effect of compound on multidrug resistance in colon320 neoplasm cells at 40 ug/ml concentration; expressed as fluorescence activity ratio (treated/untreated cells). The class given is functional, Homo sapiens.
A short description of assay [4]: Concentration for 50% cytotoxicity towards nonmalignant cells expressed in HGF normal gingival fibroblasts. Particulars: Homo sapiens.
The nature of assay [5]: Concentration for 50% cytotoxicity towards nonmalignant cells expressed in HPC normal pulp cells. The conditions noted are these: Homo sapiens.
Assay [6] is described as follows: Effect of compound on multidrug resistance in murine L-5178 cells at 40 ug/ml concentration; expressed as fluorescence activity ratio (treated/untreated cells). It is filed as functional, Mus musculus.
Assay [7] can be described thus: Effect of compound on multidrug resistance in murine L-5178 cells at 4 ug/ml concentration; expressed as fluorescence activity ratio (treated/untreated cells). The class given is functional, Mus musculus.
A short description of assay [8]: Concentration for 50% cytotoxicity towards malignant cells expressed in HSC-2 neoplastic cell line. It is filed as functional. Particulars: Homo sapiens. A digest of the protocol: (§1)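 Human oral squamous carcinoma HSC-2 and HSC-3 and submandibular gland carcinoma HSG cells were grown in DMEM with 10% heat-inactivated FBS. Near-confluent cells were exposed to various compound concentrations for 24 h. Viable cells were read by MTT (absorbance of stained lysate at 540). CC50 came from dose-response curves as the mean of duplicates.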

Assay [9] relates to HL-60. The assay is described as follows: Concentration for 50% cytotoxicity towards malignant cells expressed in HL-60 neoplastic cell line. The class given is functional. Particulars: Homo sapiens. A digest of the protocol:
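Human promyelocytic leukaemia HL-60 cells were grown in RPMI1640 with 10% FBS and exposed to various compound concentrations for 24 h. Viable cell number was counted by trypan blue exclusion. CC50 was taken from dose-response curves, mean of duplicate determinations.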

A short description of assay [10]: Concentration for 50% cytotoxicity towards nonmalignant cells expressed in HPLF normal periodontal ligament fibroblasts. Particulars: Homo sapiens.
Assay [11] can be described thus: Concentration for 50% cytotoxicity towards malignant cells expressed in HSG neoplastic cell line. It is filed as functional. The conditions noted are these: Homo sapiens. A digest of the protocol: as §1
The subject of assay [12] is HSC-3. Kind of assay: Concentration for 50% cytotoxicity towards malignant cells expressed in HSC-3 neoplastic cell line. The class given is functional. Particulars: Homo sapiens. A digest of the protocol: as §1
A short description of assay [13]: Effect of compound on multidrug resistance in murine L-5178 cells at 10 ug/ml concentration; expressed as fluorescence activity ratio (treated/untreated cells). It is filed as functional, Mus musculus.

As usually defined, the CC50 is the concentration that lowers cell viability or growth by half. Low readings indicate greater toxicity to the cells, high ones lower toxicity to the cells.

In the case of `O=C1/C(=C/c2ccc3c(c2)OCO3)Cc2ccccc2/C1=C\c1ccc([N+](=O)[O-])cc1`, in assay [1], the SI is greater than 92. The Effect in assay [2] is 1.95; in assay [3] it was 2.27; in assay [6], 3.87; in [7], 3.27. Besides, the CC50 in assay [4] is greater than 400 µM; in assay [5], greater than 400 µM; in [8], 2.6 µM; in assay [9], 2.2 µM; in assay [10], greater than 400 µM; in [11], 5 µM. Also, in assay [12], the CC50 came to 7.6 µM.
Regarding `COc1ccc(CCN(C)CCCC(C#N)(c2ccc(OC)c(OC)c2)C(C)C)cc1OC` (stereo not drawn) [VERAPAMIL], the Effect in assay [13] was 38.2.
